In data set [1] the test system is Mus musculus. Nature of the data set: Toxicity in ip dosed C57BL1/6J mouse assessed as effect on lymphocyte number at 10 mg/kg, ip. It counts as organism-based. Set-up: dose 10 mg/kg, route intraperitoneal. The note with it: in vivo. In a few lines: (§1)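 C57BL6 mice were given antagonist i.p. (10 mg/kg, or 3 mg/kg where stated) at the time of oral SEW2871 (up to 20 mg/kg) or vehicle. At 5 h, EDTA blood was taken for full blood counts and differential counts on a veterinary autoanalyzer calibrated for mouse. Blood lymphocyte data pooled n=12 per group; Student's t-test.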

Data set [2] has as its target T1, Sphingosine 1-phosphate receptor 1 (Homo sapiens, UniProt P21453). Nature of the data set: Antagonist activity at human S1P1 receptor expressed in CHO cells assessed as inhibition of S1P-induced [35S]GTPgamma binding. It counts as functional, cell-based. In a few lines: (§2)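 Membranes from CHO cells stably expressing human S1P1. [35S]GTPγS binding with serial dilutions of S1P or SEW2871 added (1–10 µg protein per well), with or without 30 min antagonist preincubation. Binding was normalized to the percentage induced by maximal S1P. Ki derived from the agonist EC50 shift.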

In data set [3] the target is T1, Sphingosine 1-phosphate receptor 1. Nature of the data set: Antagonist activity at human S1P1 receptor expressed in CHO cells assessed as inhibition of SEW2871-induced [35S]GTPgamma binding. Format: functional, cell-based. In a few lines:
as §2

In data set [4] the target is Sphingosine 1-phosphate receptor 2 (Homo sapiens) (UniProt O95136). Nature of the data set: Antagonist activity at human S1P2 receptor expressed in CHO cells assessed as inhibition of S1P-induced [35S]GTPgamma binding at 10 uM. It counts as functional, cell-based. In a few lines: (§3)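 Membranes from CHO cells expressing human S1P2, S1P3 or S1P5. [35S]GTPγS binding with serial dilutions of S1P added to membranes (1–10 µg protein per well), with or without 30 min preincubation. Antagonist concentrations were as previously described.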

Data set [5] has as its target Sphingosine 1-phosphate receptor 3 (Homo sapiens) (UniProt Q99500). Nature of the data set: Antagonist activity at human S1P3 receptor expressed in CHO cells assessed as inhibition of S1P-induced [35S]GTPgamma binding at 10 uM. It counts as functional, cell-based. In a few lines: as §3
Data set [6] deals with Sphingosine 1-phosphate receptor 5 (Homo sapiens) (UniProt Q9H228). Nature of the data set: Antagonist activity at human S1P5 receptor expressed in CHO cells assessed as inhibition of S1P-induced [35S]GTPgamma binding at 10 uM. Format: functional, cell-based. In a few lines: as §3
The target in data set [7] is Sphingosine 1-phosphate receptor 2 (Homo sapiens) (UniProt O95136). Nature of the data set: Agonist activity at human S1P2 receptor expressed in CHO cells assessed as stimulation of [35S]GTPgamma binding at 10 uM. Format: functional, cell-based. In a few lines:
as §3

For data set [8], the target named is Sphingosine 1-phosphate receptor 3 (Homo sapiens) (UniProt Q99500). Nature of the data set: Agonist activity at human S1P3 receptor expressed in CHO cells assessed as stimulation of [35S]GTPgamma binding at 10 uM. It counts as functional, cell-based. In a few lines:
as §3

The target in data set [9] is Sphingosine 1-phosphate receptor 5 (Homo sapiens) (UniProt Q9H228). Nature of the data set: Agonist activity at human S1P5 receptor expressed in CHO cells assessed as stimulation of [35S]GTPgamma binding at 10 uM. Format: functional, cell-based. In a few lines: as §3
The target of data set [10] is T1, Sphingosine 1-phosphate receptor 1. Briefly: Inhibition of GFP-tagged human S1P1 receptor internalization expressed in HEK293 cells at 10 uM by fluorimetric assay. It counts as cell-based.
The target is the same in data set [11]. Nature of the data set: Antagonist activity at human S1P1 receptor expressed in CHO cells assessed as inhibition of SEW2871-induced ERK1/2 phosphorylation at 10 uM by Western blot. Format: functional, cell-based. In a few lines:
(§4)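 CHO cells stably expressing human S1P1 or S1P3 were grown to 50% confluence and serum-starved for 16 h. Cells were preincubated 1 h with antagonist at 10 µM, then stimulated 5 min with S1P or SEW2871 in serum-free medium with 0.1% fatty-acid-free BSA. Western blots of lysates gave phospho-ERK1/2 and phospho-Akt band intensities normalized to total ERK1/2 or Akt. n≥3.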
For orientation: In western blotting, separated proteins are transferred to a membrane and probed.

The target is the same in data set [12]. Nature of the data set: Antagonist activity at human S1P1 receptor expressed in CHO cells assessed as inhibition of SEW2871-induced Akt phosphorylation at 10 uM by Western blot. Format: functional, cell-based. In a few lines: as §4
For data set [13] the target is unchanged. Briefly: Antagonist activity at human S1P1 receptor expressed in CHO cells assessed as inhibition of S1P-induced ERK1/2 phosphorylation at 10 uM by Western blot. Format: functional, cell-based. In a few lines:
as §4

Data set [14] has the same target. Briefly: Antagonist activity at human S1P1 receptor expressed in CHO cells assessed as inhibition of S1P-induced Akt phosphorylation at 10 uM by Western blot. Format: functional, cell-based. Summed up:
as §4

Data set [15] addresses Sphingosine 1-phosphate receptor 3 (Homo sapiens) (UniProt Q99500). Briefly: Antagonist activity at human S1P3 receptor expressed in CHO cells assessed as inhibition of S1P-induced ERK1/2 phosphorylation at 10 uM by Western blot. Format: functional, cell-based. Summed up:
as §4

Data set [16] has the same target. Nature of the data set: Antagonist activity at human S1P3 receptor expressed in CHO cells assessed as inhibition of S1P-induced Akt phosphorylation at 10 uM by Western blot. It counts as functional, cell-based. In a few lines: as §4
A short description of data set [17]: Plasma concentration in mouse at 10 mg/kg, ip after 5 hrs. Format: ADME, organism-based. Details: dose 10 mg/kg, route intraperitoneal. Summed up: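 Plasma concentration measured by LC-MS in mice 5 h after i.p. injection of 10 mg/kg.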
Data set [18] in a line: Volume of distribution at steady state in cannulated rat at 1 mg/kg, iv by LC-MS method. Format: ADME, organism-based. Set-up: dose 1 mg/kg, route intravenous. The following applies: in vivo, read-out: Vdss. In a few lines: (§5)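 Cannulated rats (n=3) were given 1 mg/kg i.v. Plasma levels were followed by LC-MS to derive half-life, steady-state volume of distribution and plasma clearance.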

The nature of data set [19]: Half life in cannulated rat at 1 mg/kg, iv by LC-MS method. It counts as ADME, organism-based. Details: dose 1 mg/kg, route intravenous. The note with it: in vivo. Summed up: as §5
Data set [20] is described as follows: Plasma clearance in cannulated rat at 1 mg/kg, iv by LC-MS method. Format: ADME, organism-based. Set-up: dose 1 mg/kg, route intravenous. In a few lines: as §5
The species entered for data set [21] is Mus musculus. Briefly: Inhibition of SEW2871-induced protection against VEGF-induced capillary leakage in Balb/cByJ mouse assessed as skin leakage of Evans blue dye from plasma into interstitial spaces by Miles assay. It counts as functional, organism-based. The following applies: Skin of body. Summed up:
(§6)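 Male Balb/cByJ mice (30 g) got i.p. vehicle (10 mM Na2CO3, 2% β-hydroxypropyl-cyclodextran) or antagonist 10 mg/kg, then oral SEW2871 20 mg/kg or vehicle. At 4.5 h, 0.5% Evans blue was given i.v. Intradermal murine VEGF165 (100 ng) or PBS/0.1% BSA was injected in triplicate. After 30 min, skin biopsies were extracted in formamide at 58 °C and read at 565 nm (VEGF minus BSA). ANOVA/Bonferroni.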

The species named for data set [22] is Mus musculus. Briefly: Potentiation of VEGF-induced capillary leakage in Balb/cByJ mouse assessed as skin leakage of Evans blue dye from plasma into interstitial spaces Miles assay. It counts as functional, organism-based. The following applies: Skin of body. In a few lines: as §6
The test system of data set [23] is Mus musculus. Briefly: Toxicity in ip dosed C57BL1/6J mouse assessed as induction of spontaneous pulmonary edema by Evan blue dye leakage assay. It counts as organism-based. The note with it: in vivo.
The test system of data set [24] is Mus musculus. Nature of the data set: Toxicity in ip dosed C57BL1/6J mouse assessed as effect on percentage of lymphocyte within total WBCs counts in peripheral blood at 10 mg/kg, ip. Format: organism-based. Details: dose 10 mg/kg, route intraperitoneal. The following applies: in vivo. In a few lines:
as §1

Data set [25] relates to Mus musculus. Briefly: Inhibition of SEW2871-induced lymphocyte egress in C57BL1/6J mouse assessed as blood lymphocyte sequestration at 10 to 20 mg/kg, ip. It counts as functional, organism-based. In a few lines:
as §1

Data set [26] has as its system Mus musculus. Nature of the data set: Inhibition of SEW2871-induced lymphocyte maturation in C57BL1/6J mouse assessed as medullary thymocyte phenotypic maturation at 10 to 20 mg/kg, ip. It counts as functional, organism-based. Summed up: (§7)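 Mice received oral SEW2871 (20 mg/kg) with or without i.p. antagonist (10 mg/kg). Thymi were removed at 5 h and CD69 on single-positive CD4+ thymocytes was measured by flow cytometry. n=3.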

Data set [27] concerns Mus musculus. Briefly: Inhibition of SEW2871-induced lymphopenia in C57BL1/6J mouse at 3 mg/kg, ip. It counts as functional, organism-based. Set-up: dose 3 mg/kg. In a few lines:
as §1

The test system of data set [28] is Mus musculus. Nature of the data set: Inhibition of SEW2871-induced loss of CD69 expression in single positive CD4+ thymocytes in thymic medulla of C57BL1/6J mouse at 10 mg/kg, ip by FACS method. Format: functional, organism-based. Details: dose 10 mg/kg. Summed up: as §7
The subject of data set [29] is Mus musculus. Briefly: Effect on CD69 expression in single positive CD4+ thymocytes in thymic medulla of C57BL1/6J mouse at 10 mg/kg, ip by FACS method. Format: organism-based. Set-up: dose 10 mg/kg, route intraperitoneal. The note with it: in vivo. Summed up: as §7
Background: In flow cytometry, cells or beads pass a laser one at a time.

The test system of data set [30] is Mus musculus. Nature of the data set: Inhibition of SEW2871-induced medullary arrest of T cells in inguinal lymph nodes of BALB/c mouse at 10 mg/kg, iv by FITC-conjugated dextran staining based In vivo two-photon imaging method. Details: dose 10 mg/kg. Format: functional, organism-based. The note with it: T-cell. In a few lines: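 Adoptively transferred CFSE-labelled CD4+ T cells in BALB/c mice. Mice were dosed orally with SEW2871 (10 mg/kg), and the inguinal lymph node was imaged by intravital two-photon microscopy 4–6 h later. Medullary sinus labelled with footpad rhodamine-dextran. Antagonist 10 mg/kg given i.v. during imaging; instantaneous T-cell velocities tracked in medulla and cortex.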

Here are results for two compounds from ChEMBL document CHEMBL1221186, “Enhancement of capillary leakage and restoration of lymphocyte egress by a chiral S1P1 antagonist in vivo” (Nat Chem Biol, 2006).

Calls of active or inactive are those of the source. The calls are words filed in the database; no cut-off is given here.

T1 sequence (P21453 whole entry): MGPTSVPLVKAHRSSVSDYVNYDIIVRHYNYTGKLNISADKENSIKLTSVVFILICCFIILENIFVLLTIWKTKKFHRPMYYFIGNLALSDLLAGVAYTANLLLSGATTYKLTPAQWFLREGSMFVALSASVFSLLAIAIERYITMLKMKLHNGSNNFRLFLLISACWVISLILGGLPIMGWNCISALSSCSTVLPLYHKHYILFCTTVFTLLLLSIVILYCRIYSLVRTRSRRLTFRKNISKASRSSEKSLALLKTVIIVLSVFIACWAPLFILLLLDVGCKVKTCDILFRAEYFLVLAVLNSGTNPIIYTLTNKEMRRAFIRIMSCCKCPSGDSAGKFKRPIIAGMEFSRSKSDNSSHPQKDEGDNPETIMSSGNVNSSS
Sphingosine 1-phosphate receptor 3 (Homo sapiens), sequence (Q99500 whole entry): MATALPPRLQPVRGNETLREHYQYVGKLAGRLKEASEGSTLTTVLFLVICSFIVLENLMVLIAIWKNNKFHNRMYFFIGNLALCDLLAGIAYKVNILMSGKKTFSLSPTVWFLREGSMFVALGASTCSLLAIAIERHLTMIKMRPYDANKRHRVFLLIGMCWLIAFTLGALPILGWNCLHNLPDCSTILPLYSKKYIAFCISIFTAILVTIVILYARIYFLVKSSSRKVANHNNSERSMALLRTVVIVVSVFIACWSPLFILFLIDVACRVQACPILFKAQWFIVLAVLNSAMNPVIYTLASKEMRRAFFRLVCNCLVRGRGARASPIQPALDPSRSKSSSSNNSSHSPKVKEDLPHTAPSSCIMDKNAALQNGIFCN
Sphingosine 1-phosphate receptor 5 (Homo sapiens), sequence (Q9H228 whole entry): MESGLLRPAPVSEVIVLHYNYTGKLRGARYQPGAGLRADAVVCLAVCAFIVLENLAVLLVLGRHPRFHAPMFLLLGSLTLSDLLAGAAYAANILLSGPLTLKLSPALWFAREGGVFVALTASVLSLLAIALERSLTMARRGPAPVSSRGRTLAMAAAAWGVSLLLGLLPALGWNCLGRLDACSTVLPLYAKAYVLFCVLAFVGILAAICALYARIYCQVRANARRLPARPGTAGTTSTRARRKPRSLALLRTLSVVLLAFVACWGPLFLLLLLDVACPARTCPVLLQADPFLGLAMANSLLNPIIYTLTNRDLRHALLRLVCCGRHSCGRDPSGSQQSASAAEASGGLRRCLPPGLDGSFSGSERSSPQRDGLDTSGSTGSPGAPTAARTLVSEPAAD
Sphingosine 1-phosphate receptor 2 (Homo sapiens), sequence (O95136 whole entry): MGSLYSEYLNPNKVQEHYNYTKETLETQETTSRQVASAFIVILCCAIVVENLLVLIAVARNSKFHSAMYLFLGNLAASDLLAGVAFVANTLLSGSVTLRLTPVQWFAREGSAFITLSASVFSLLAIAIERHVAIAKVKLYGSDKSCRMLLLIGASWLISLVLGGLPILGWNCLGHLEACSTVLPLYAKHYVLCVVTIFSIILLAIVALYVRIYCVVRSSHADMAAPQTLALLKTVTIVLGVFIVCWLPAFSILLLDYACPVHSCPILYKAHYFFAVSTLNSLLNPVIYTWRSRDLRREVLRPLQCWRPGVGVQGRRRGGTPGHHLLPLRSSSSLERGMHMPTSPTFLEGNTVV

As for `CCCCCCc1cccc(NC(=O)[C@H](N)CCP(=O)(O)O)c1`, the Activity result in data set [1] was “Non-toxic”; in [23], “Dose-dependent effect”; in data set [24], “Non-toxic”; in data set [29] it was “Non-toxic”. Also, the Ki was 77 nM in [2] and 18 nM in [3]. The inhibition entry in [4], in data set [5], in [6], in [15] and in [16] was “inactive” each time. Also, the result in data set [7], in data set [8] and in data set [9] was inactive. For the same compound, the inhibition result in [10], in data set [11], in data set [12], in data set [21], in data set [25] and in [26] was “Active” throughout. Besides, the inhibition entry in [27], in data set [28] and in data set [30] was “Active” each time. Moreover, the inhibition in [13] and in data set [14] was above 70% each time. This compound also yielded a concentration at 5 h in [17] of 268 nM. Moreover, the Vd in [18] was determined as 0.46 L/kg. The half-life in data set [19] came out at 1.22 h. In data set [20], this compound had a clearance of 4.63 mL/min/kg. Moreover, in data set [22], the result was Active.

Consider `CCCCCCc1cccc(NC(=O)[C@@H](N)CCP(=O)(O)O)c1`, for which the inhibition constant (Ki) in data set [2] turned out to be 4630 nM; in [3], 2840 nM. Moreover, the inhibition result in [21], in [25] and in [26] was “inactive” in each case. For the same compound, the Activity entry in data set [23] is given as “Non-toxic”.

As a reminder, the Ki is the equilibrium dissociation constant of an inhibitor or competing ligand from its target. What is called inhibition is the share of the control response that was lost under treatment. For orientation: half-life means how long it takes for the measured level to halve. A higher half-life goes with slow loss. In general, clearance refers to the rate of elimination divided by the concentration.
